Legend:
HUVEC [1] = assay: Inhibition of FGF-induced HUVEC proliferation after 48 hrs; assay type: functional, cell-based; settings: Homo sapiens
In short: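 HUVEC were seeded at 1000 cells/well in complete EBM-2 and cultured 24 h at 37 °C with 5% CO₂. Medium was replaced with EBM-2 containing 2% FBS, 3 ng/mL FGF and compound, and cells were grown a further 48 h. Cells were fixed in glutaraldehyde, stained with crystal violet, destained in acetic acid and read by absorbance at 595. Means of two experiments with SD.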

Integrin alpha-V = Integrin alpha-V (Homo sapiens, UniProt P06756+P18084); assay: Binding affinity to human integrin alphavbeta5 receptor by TRF assay
Integrin alpha-V, sequence (P06756 whole entry, one chain of several): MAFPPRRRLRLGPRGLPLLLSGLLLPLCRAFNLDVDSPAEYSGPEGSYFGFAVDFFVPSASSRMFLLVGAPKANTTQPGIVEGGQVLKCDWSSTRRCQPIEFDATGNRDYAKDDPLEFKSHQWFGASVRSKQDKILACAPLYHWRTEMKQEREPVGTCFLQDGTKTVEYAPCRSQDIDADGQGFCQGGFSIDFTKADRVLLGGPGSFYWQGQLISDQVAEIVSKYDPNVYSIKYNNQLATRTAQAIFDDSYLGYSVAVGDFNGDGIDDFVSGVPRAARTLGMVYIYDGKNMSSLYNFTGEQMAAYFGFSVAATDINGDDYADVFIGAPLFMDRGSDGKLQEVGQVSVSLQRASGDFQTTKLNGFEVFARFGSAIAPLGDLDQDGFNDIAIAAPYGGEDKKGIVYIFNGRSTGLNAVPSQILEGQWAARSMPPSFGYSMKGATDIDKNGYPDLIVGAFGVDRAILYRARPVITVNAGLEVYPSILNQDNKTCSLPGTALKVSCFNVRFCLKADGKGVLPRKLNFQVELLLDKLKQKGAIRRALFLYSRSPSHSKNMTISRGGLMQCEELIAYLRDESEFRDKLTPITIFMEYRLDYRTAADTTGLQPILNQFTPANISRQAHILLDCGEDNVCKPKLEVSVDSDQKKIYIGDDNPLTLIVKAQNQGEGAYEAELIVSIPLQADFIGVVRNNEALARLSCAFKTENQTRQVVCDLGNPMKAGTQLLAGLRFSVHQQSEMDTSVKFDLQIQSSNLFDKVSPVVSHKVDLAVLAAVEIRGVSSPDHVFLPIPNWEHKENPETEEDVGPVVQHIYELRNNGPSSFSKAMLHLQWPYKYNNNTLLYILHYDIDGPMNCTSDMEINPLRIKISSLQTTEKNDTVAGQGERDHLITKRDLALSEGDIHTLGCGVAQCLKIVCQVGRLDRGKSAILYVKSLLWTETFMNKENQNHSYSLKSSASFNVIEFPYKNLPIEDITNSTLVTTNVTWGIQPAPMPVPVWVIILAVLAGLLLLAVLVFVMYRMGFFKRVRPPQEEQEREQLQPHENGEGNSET
In short: (§1)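 Wells were coated with αvβ3 or αvβ5 overnight at 4 °C in buffer A (50 mM Tris–HCl pH 7.4, 100 mM NaCl, 1 mM each MgCl₂, CaCl₂, MnCl₂), then blocked with 1% BSA for 1 h at RT. Compound and 20 nM Eu³⁺-vitronectin in buffer A plus DTPA and 0.05% BSA were added for 1 h at RT. Wells were washed, enhancement solution was added for 10 min with shaking, and time-resolved fluorescence was read.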

HUVEC [2] = assay: Inhibition of VEGF-induced HUVEC proliferation after 48 hrs; assay type: functional, cell-based; settings: Homo sapiens
Integrin alpha-V/beta-3 = Integrin alpha-V/beta-3 (Homo sapiens, UniProt P05106+P06756); assay: Binding affinity to human integrin alphavbeta3 receptor by TRF assay; in short: as §1
Integrin alpha-V/beta-3, sequence (P05106 27-788 limits assumed): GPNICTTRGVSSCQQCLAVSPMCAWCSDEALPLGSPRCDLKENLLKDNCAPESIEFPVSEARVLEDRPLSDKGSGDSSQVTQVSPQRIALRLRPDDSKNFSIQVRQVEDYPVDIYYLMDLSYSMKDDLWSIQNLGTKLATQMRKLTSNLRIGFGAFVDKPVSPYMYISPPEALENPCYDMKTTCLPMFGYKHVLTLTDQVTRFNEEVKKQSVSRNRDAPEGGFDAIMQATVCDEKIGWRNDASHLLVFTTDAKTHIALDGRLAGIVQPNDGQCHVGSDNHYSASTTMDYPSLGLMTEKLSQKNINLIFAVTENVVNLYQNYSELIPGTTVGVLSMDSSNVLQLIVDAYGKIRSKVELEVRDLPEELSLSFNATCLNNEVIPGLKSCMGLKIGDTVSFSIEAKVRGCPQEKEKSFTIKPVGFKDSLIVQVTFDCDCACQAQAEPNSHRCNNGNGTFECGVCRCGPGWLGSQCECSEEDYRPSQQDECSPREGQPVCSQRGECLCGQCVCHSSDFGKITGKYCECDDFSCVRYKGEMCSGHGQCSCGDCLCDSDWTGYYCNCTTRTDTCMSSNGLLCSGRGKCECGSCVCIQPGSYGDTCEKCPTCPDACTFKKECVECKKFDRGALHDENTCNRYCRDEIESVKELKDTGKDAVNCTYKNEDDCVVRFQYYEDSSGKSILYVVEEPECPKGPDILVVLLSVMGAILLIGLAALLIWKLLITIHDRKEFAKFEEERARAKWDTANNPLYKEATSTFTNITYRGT
Integrin alpha-V/beta-3, sequence (P06756 31-889 limits assumed): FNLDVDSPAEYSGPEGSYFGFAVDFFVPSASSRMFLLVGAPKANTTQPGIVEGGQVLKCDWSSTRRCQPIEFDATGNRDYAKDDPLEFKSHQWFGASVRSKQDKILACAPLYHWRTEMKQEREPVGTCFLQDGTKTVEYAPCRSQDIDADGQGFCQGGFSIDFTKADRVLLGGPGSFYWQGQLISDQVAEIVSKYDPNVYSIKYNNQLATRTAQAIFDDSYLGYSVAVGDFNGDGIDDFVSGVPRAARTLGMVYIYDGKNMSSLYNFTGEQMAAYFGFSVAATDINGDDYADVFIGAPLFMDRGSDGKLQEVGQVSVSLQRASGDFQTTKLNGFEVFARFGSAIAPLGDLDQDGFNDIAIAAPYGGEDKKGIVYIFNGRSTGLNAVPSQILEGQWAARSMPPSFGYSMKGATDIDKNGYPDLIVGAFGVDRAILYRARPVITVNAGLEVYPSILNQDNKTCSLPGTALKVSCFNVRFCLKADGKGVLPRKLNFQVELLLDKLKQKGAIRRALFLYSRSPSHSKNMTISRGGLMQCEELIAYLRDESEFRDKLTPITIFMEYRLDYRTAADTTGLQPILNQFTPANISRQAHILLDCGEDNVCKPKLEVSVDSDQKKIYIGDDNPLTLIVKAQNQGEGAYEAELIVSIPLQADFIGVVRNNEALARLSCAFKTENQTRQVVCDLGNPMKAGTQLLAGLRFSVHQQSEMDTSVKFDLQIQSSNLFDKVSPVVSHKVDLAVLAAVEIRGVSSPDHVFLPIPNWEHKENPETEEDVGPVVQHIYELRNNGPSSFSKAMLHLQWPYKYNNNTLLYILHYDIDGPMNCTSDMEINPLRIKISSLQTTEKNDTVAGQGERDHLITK
Integrin alpha-V/beta-3, sequence (P06756 891-1048 limits assumed): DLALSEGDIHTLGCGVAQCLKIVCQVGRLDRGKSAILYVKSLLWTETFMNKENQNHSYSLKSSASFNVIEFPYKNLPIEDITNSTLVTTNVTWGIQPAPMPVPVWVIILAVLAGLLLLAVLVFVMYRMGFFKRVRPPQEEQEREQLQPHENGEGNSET

[3] = Apparent permeability across human Caco-2 cells; assay type: ADME, cell-based
HUVEC [4] = assay: Inhibition of HUVEC migration after 4 hrs; assay type: functional, cell-based; settings: Homo sapiens
In short: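 Boyden-chamber filters were coated with vitronectin in HEPES/NaCl/divalent-cation buffer for 1 h at 37 °C, then blocked with 2% BSA for 1 h. HUVEC were added to the upper chamber at 20,000/well in migration buffer with or without compound and incubated 4 h at 37 °C. Non-migrated cells were removed; migrated cells were fixed, stained with crystal violet, photographed and quantified. Means of two experiments with SD.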

[5] = target: Integrin alpha-IIb/beta-3 (Homo sapiens, UniProt P05106+P08514); assay: Binding affinity to human integrin […] receptor by TRF assay; assay type: protein-complex assay
Integrin alpha-IIb/beta-3, sequence (P05106 27-788 limits assumed): as the sequence (P05106 27-788 limits assumed) above
Integrin alpha-IIb/beta-3, sequence (P08514 32-887 limits assumed): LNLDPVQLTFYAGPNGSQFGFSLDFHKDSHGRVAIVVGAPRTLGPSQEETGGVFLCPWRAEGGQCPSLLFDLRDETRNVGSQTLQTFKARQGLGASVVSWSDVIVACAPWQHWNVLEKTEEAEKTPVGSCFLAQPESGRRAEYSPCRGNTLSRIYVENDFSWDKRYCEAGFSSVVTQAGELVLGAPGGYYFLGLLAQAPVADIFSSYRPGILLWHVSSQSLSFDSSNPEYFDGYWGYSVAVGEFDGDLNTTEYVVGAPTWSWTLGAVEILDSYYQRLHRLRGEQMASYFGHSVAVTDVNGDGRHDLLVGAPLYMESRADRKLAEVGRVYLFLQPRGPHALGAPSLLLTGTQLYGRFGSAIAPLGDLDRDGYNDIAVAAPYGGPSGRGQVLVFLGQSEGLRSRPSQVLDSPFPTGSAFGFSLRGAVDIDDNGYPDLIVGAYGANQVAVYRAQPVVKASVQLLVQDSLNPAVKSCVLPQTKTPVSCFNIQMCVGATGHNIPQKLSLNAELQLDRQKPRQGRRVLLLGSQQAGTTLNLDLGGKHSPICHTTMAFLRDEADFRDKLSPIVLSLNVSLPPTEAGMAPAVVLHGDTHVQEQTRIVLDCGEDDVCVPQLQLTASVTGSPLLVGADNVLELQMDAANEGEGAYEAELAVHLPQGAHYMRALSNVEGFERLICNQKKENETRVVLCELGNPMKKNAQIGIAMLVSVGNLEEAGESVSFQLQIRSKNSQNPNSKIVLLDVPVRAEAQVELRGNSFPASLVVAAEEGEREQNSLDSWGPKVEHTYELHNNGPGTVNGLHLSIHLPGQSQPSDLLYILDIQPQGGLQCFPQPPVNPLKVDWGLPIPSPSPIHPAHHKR
Integrin alpha-IIb/beta-3, sequence (P08514 891-1039 limits assumed): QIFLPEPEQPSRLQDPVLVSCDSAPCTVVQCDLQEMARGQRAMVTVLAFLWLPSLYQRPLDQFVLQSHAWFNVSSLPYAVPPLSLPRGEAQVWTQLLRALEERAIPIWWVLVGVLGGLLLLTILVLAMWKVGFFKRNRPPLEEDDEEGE
In short: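 Purified αIIbβ3 coated overnight at 4 °C in buffer A (50 mM Tris–HCl pH 7.4, 100 mM NaCl, 1 mM each MgCl₂, CaCl₂, MnCl₂), then blocked with 1% BSA for 1 h at RT. Compound plus 20 nM Eu³⁺-fibrinogen in buffer A with DTPA and 0.05% BSA, 1 h at RT. After washing, enhancement solution was added for 10 min with shaking and time-resolved fluorescence was read.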

Structure (SMILES) | IC50 (HUVEC [1]) [nM] | IC50 (Integrin alpha-V) [nM] | IC50 (HUVEC [2]) [µM] | IC50 (Integrin alpha-V/beta-3) [nM] | Papp [3] [×10⁻⁶ cm/s] | IC50 (HUVEC [4]) [nM] | IC50 [5] [µM]
O=C(O)CC(c1ccc2c(c1)OCO2)N1CCc2cc(Oc3cccc4c3nc3n4CCCN3)ccc2C1=O (stereo not given) | 2900 | 14 | 1.1 | 2 | 8.96 | 40 | 0.167
Cn1c(N)nc2c(Oc3ccc(C(=O)NCCC(=O)O)cc3)cccc21 |  | 2050 |  | 230 |  |  | 
Cn1c(N)nc2c(Oc3ccc4c(c3)CN(CCC(=O)O)C4=O)cccc21 |  | 4800 |  | 180 |  |  | > 10
O=C(O)CC(c1cccnc1)N1CCc2cc(Oc3cccc4c3nc3n4CCCN3)ccc2C1=O (stereo not given) | 1100 | 5 | 4.3 | 1 |  | 37 | 0.323
Cn1c(N)nc2c(Oc3ccc4c(c3)CCN(CCC(=O)O)C4=O)cccc21 |  | 600 |  | 39 |  |  | > 10
Cn1c(N)nc2c(Oc3ccc4c(c3)CCCN(CCC(=O)O)C4=O)cccc21 |  | 4300 |  | 370 |  |  | > 10
O=C(O)CCN1CCc2cc(Oc3cccc4c3nc3n4CCCN3)ccc2C1=O |  | 310 |  | 7 |  |  | 6.3
CC(C)[C@@H]1NC(=O)[C@@H](Cc2ccccc2)NC(=O)[C@H](CC(=O)O)NC(=O)CNC(=O)[C@H](CCCN=C(N)N)NC1=O [CYCLORGDFV] | 3100 |  | 4.5 |  |  | 530 | 
